Measured values from ChEMBL document CHEMBL1125534, “Omega-[(omega-arylalkyl)aryl]alkanoic acids: a new class of specific LTA4 hydrolase inhibitors” (J Med Chem, 1992).

What was measured:
[1] = Inhibition of LTB4 biosynthesis by porcine leukocytes at LTA4 hydrolase level at a concentration of 2*10e-5 M; type: functional, Sus scrofa
Method in brief: (§1)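 Porcine leukocyte homogenate (cells at 10⁸/mL, sonicated) with CaCl₂ and ATP each at 2 mmol/L final. Preincubated 3 min at 25 °C with inhibitor (in ethanol or PBS) plus 5,8,11,14-[…] acid 4 μmol/L final to block 12-LO. Then incubated 5 min at 37 °C with [1-¹⁴C]arachidonic acid. LTB₄ and 6-trans-isomers separated by HPLC with radioactivity detection. Mean of ≥3 experiments.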

[2] = Evaluated for the inhibitory activity against Leukotriene A4 hydrolase; design: species or system Sus scrofa; method in brief: as §1
[3] = tested on: Leukotriene A-4 hydrolase (Sus scrofa); assay: Inhibition of LTA4 hydrolase mediated LTB4 biosynthesis by porcine leukocytes at 2*10e-5M
[4] = tested on: Leukotriene A-4 hydrolase (Sus scrofa); assay: Inhibitory activity against Leukotriene A4 hydrolase at 5 mg/kg (po) in rat plasma extracts
[5] = tested on: Leukotriene A-4 hydrolase (Sus scrofa); assay: Inhibitory activity against Leukotriene A4 hydrolase at 100 mg/kg (po) in rat plasma extracts
[6] = tested on: Leukotriene A-4 hydrolase (Sus scrofa); assay: Inhibitory activity against Leukotriene A4 hydrolase at 30 mg/kg (po) in rat plasma extracts
[7] = tested on: Leukotriene A-4 hydrolase (Sus scrofa); assay: Inhibitory activity against Leukotriene A4 hydrolase at 100 mg/kg (po) in rat plasma
[8] = tested on: Leukotriene A-4 hydrolase (Sus scrofa); assay: Inhibitory activity Leukotriene A4 hydrolase at 5 mg/kg (po) in rat plasma

| SMILES | Inhibition [1] | IC50 [2] | inhibition [3] | other results |
| --- | --- | --- | --- | --- |
| O=C(O)CCCCCCc1ccc(CCCc2cccc(Cl)c2)s1 | 45% | – | – | – |
| O=C(O)CCCCCCc1ccc(Cc2ccccc2Cl)cc1 | 0% | – | – | – |
| O=C(O)CCCCCCc1ccc(Cc2cccc3ccccc23)cc1 | 0% | – | – | – |
| CC(C)(C)c1ccc(Cc2ccc(CCCCCCC(=O)O)cc2)cc1 | 0% | – | – | – |
| O=C(O)CCCCCCc1ccc(Cc2ccc(Cl)cc2)cc1 | – | 7.2 µM | 73% | inhibition [4]: 22%; inhibition [5]: 7% |
| O=C(O)CCCCCCc1ccc(Cc2ccc([N+](=O)[O-])cc2)cc1 | – | 72.5 µM | 53% | – |
| N#CCCCCCCc1ccc(CCCc2ccccc2)s1 | 0% | – | – | – |
| CC(C)(CCCCCc1ccc(CCCc2ccccc2)s1)C(=O)O | 46% | – | – | – |
| O=C(O)CCCCCc1ccc(CCCc2ccccc2)cc1 | 43% | – | – | – |
| O=C(O)CCCC(O)CCc1ccc(CCCc2ccccc2)s1 (configuration not stated) | – | 6.2 µM | 73% | – |
| O=C(O)CCCCCCc1ccc(Cc2cnc3ccccc3c2)cc1 | – | 5 µM | 85% | inhibition [4]: 27%; inhibition [6]: 19%; inhibition [5]: 27% |
| CC(=O)Nc1ccc(Cc2ccc(CCCCCCC(=O)O)cc2)cc1 | 41% | – | – | – |
| O=C([O-])CCCCCCCc1ccc(CCCc2ccccc2)s1.[Na+] | 0% | – | – | – |
| O=C(O)CCCCCCc1ccc(CCc2ccccc2)s1 | – | 3.5 µM | 86% | – |
| O=C(O)CCCCCCc1ccc(CCCc2ccccc2)s1 | – | 2.9 µM | – | inhibition [7]: 82%; inhibition [4]: 0%; inhibition [6]: 44% |
| O=C([O-])CCCCc1ccc(CCCc2ccccc2)cc1.[Na+] | 35% | – | – | – |
| COC(=O)COCCCCc1ccc(CCCc2ccccc2)s1 | 66% | – | – | – |
| O=C(O)CCCCCCc1ccc(Cc2ccccc2)s1 | – | 15 µM | 51% | – |
| O=C(O)CCCCCSc1ccc(CCCc2ccccc2)s1 | – | 2.8 µM | 79% | inhibition [4]: 4%; inhibition [6]: 19%; inhibition [5]: 19% |
| c1ccc(CCCc2ccc(CCCCCCC3N=NN=N3)s2)cc1 | 29% | – | – | – |
| CNc1ccc(Cc2ccc(CCCCCCC(=O)O)cc2)cc1 | 78% | – | – | – |

| SMILES | Inhibition [1] | IC50 [2] | inhibition [3] | other results |
| --- | --- | --- | --- | --- |
| O=C(O)CCCCCC(=O)c1ccc(CCCc2ccccc2)cc1 | 27% | – | – | – |
| O=C(O)CCCNC(=O)Cc1ccc(CCCc2ccccc2)s1 | 12% | – | – | – |
| O=C(O)CNC(=O)CCCc1ccc(CCCc2ccccc2)s1 | 53% | – | – | – |
| O=C(O)CCCCCCc1ccc(Cc2ccc(O)cc2)cc1 | 56% | – | – | – |
| NC(=O)Nc1ccc(Cc2ccc(CCCCCCC(=O)O)cc2)cc1 | – | 1.7 µM | 100% | – |
| O=C(O)CCCCCCc1ccc(CCCc2ccccc2)cc1 | – | 3.4 µM | 76% | inhibition [6]: 15% |
| O=C(O)CCCCCCc1ccc(Cc2ccccc2)cc1 | – | 3 µM | 79% | – |
| O=C(O)CCCCCSc1ccc(Cc2ccccc2)cc1 | – | 9.1 µM | 82% | – |
| O=C(O)CCCC(=O)CCc1ccc(CCCc2ccccc2)s1 | – | 6.3 µM | 82% | – |
| O=C(O)CCCCCCc1ccc(Cc2ccncc2)cc1 | 43% | – | – | – |
| O=C(O)CCCCCCCc1ccc(CCCc2ccccc2)cc1 | 45% | – | – | – |
| O=C(O)CCCCC[S+]([O-])c1ccc(CCCc2ccccc2)s1 (configuration not stated) | 0% | – | – | – |
| CS(=O)(=O)Nc1ccc(Cc2ccc(CCCCCCC(=O)O)cc2)cc1 | 0% | – | – | – |
| O=C(O)CCCCCc1ccc(CCCc2ccccc2)s1 | 61% | – | – | – |
| O=C(O)CCCCCSc1ccc(CCCc2ccccc2)cc1 | – | 6.2 µM | 74% | inhibition [6]: 20%; inhibition [5]: 12% |
| O=C(O)CCCCCCc1ccc(Cc2ccc3ccccc3c2)cc1 | 22% | – | – | – |
| O=C(O)CCCCCCc1ccc(CCc2ccccc2)cc1 | – | 30 µM | 43% | – |
| O=C(O)CCCCCCc1ccc(CCCc2ccc(O)cc2)s1 | 69% | – | – | – |
| O=C(O)CCCCCCc1ccc(-c2ccccc2)cc1 | 41% | – | – | – |
| COc1ccc(CCCc2ccc(SCCCCCC(=O)O)cc2)cc1 | 35% | – | – | – |
| NC(=O)CCCCCCc1ccc(CCCc2ccccc2)s1 | 0% | – | – | – |

| SMILES | Inhibition [1] | IC50 [2] | inhibition [3] | other results |
| --- | --- | --- | --- | --- |
| CN(C)c1ccc(Cc2ccc(CCCCCCC(=O)O)cc2)cc1 | 29% | – | – | – |
| O=C([O-])CCCCc1ccc(CCCc2ccccc2)s1.[Na+] | 0% | – | – | – |
| O=C(O)CCCCCCc1ccc(Cc2cccnc2)cc1 | 65% | – | – | – |
| O=C([O-])CCCCCCc1ccc(CCCCc2ccccc2)s1.[Na+] | 0% | – | – | – |
| O=C(O)CCCCCOc1ccc(Cc2ccccc2)cc1 | 69% | – | – | – |
| O=C(O)CCCCCCc1ccc(-c2ccccc2)s1 | 67% | – | – | – |
| O=C(O)CCCC(=O)NCc1ccc(CCCc2ccccc2)s1 | 38% | – | – | – |
| O=C(O)COCCCCc1ccc(CCCc2ccccc2)s1 | – | 1.5 µM | 90% | inhibition [8]: 40%; inhibition [6]: 54%; inhibition [5]: 73% |
| Cc1ccc(Cc2ccc(CCCCCCC(=O)O)cc2)cc1 | – | 21.1 µM | 63% | – |
| COc1ccc(Cc2ccc(CCCCCCC(=O)O)cc2)cc1 | – | 9.2 µM | 69% | – |
| O=C(O)CCCCCS(=O)(=O)c1ccc(Cc2ccccc2)cc1 | 2% | – | – | – |
| COc1ccc(CCCc2ccc(CCCCCCC(=O)O)s2)cc1 | – | 9.7 µM | 80% | – |
| O=C(O)CCCCCS(=O)(=O)c1ccc(CCCc2ccccc2)s1 | 0% | – | – | – |
| Nc1ccc(Cc2ccc(CCCCCCC(=O)O)cc2)cc1 | – | 0.9 µM | 89% | inhibition [4]: 29%; inhibition [5]: 31% |
| O=C(O)CCCCCCc1ccc(Cc2ccccn2)cc1 | – | 7.7 µM | 76% | – |
| O=C(O)CCCCCCc1ccc(Cc2ccc3ccccc3n2)cc1 | 48% | – | – | – |
| O=C(O)CCCCCCc1ccc(Cc2ccnc3ccccc23)cc1 | 0% | – | – | – |
| O=C(O)CCCCCCc1ccc(Cc2ccc(C(F)(F)F)cc2)cc1 | – | 188 µM | 19% | – |
| O=C(O)CCCCCCc1ccc(CCCc2ccc(Cl)cc2)s1 | 63% | – | – | – |
| O=C(O)CCCCCC(=O)c1ccc(CCCc2ccccc2)s1 | 66% | – | – | – |
